The structures appear in SMILES notation. Activity calls are given as the source filed them. No cut-off for these calls is given here.

The target of data set [1] is T1, Free fatty acid receptor 1 (Homo sapiens, UniProt O14842). The data set can be described thus: Agonist activity at human GPR40 expressed in human HEK293 cells assessed as increase in intracellular calcium flux after 10 mins by fluorescence assay relative to linoleic acid. Format: functional, cell-based. Summed up: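 Human GPR40 activity read by calcium mobilization to give EC50. Emax expressed relative to linoleic acid as 100%. Mean ± SD, n = 3.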
T1 sequence (O14842 whole entry): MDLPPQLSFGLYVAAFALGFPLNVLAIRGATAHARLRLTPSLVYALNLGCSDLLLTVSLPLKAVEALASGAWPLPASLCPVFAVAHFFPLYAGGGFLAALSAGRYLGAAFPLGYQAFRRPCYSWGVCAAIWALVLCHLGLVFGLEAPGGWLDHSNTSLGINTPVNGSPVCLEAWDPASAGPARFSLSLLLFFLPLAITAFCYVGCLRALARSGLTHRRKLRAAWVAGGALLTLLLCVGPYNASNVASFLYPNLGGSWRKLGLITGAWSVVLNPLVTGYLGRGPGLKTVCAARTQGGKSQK
In general terms: A change in cytosolic calcium serves as a functional read-out for many receptors and channels.

For data set [2], the target named is T1, Free fatty acid receptor 1. The data set can be described thus: Agonist activity at human GPR40 expressed in human HEK293 cells assessed as increase in intracellular calcium flux after 10 mins by fluorescence assay. The data set is classed as functional, cell-based. The procedure, abridged:
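Human GPR40 activity read by calcium mobilization to give EC50. Mean ± SD, n = 3.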

A short description of data set [3]: AUC (0 to t) in Sprague-Dawley rat at 10 mg/kg, po by LC-ESI-MS analysis. The data set is classed as ADME, organism-based. The following applies: in vivo. Summed up: (§1)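 SD rats dosed orally (3 or 10 mg/kg) or by intravenous injection (1 mg/kg). Plasma PK parameters derived per route: Cmax, AUC0-t, Tmax, t1/2 and F after oral dosing; CL, AUC0-t, MRT, t1/2 and Vdss after iv dosing. Mean ± SD from three independent experiments (n = 3).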

Data set [4] deals with Rattus norvegicus. The data set can be described thus: Antidiabetic activity in Sprague-Dawley rat assessed as reduction in blood glucose AUC (0 to 120 mins) at 10 to 20 mg/kg, po administered 60 mins prior to glucose challenge by OGTT. The data set is classed as functional, organism-based. Summed up:
(§2)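 OGTT in SD rats: compound given orally 60 min before a 3.0 g/kg glucose challenge. Blood glucose followed over time, and AUC0-60min or AUC0-120min calculated versus vehicle group. Mean ± SD, n = 8.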

The subject of data set [5] is Rattus norvegicus. The data set can be described thus: Antidiabetic activity in Sprague-Dawley rat assessed as reduction in blood glucose excursion at 10 to 20 mg/kg, po administered 60 mins prior to glucose challenge by OGTT. The data set is classed as functional, organism-based. The procedure, abridged: as §2
The nature of data set [6]: Cmax in Sprague-Dawley rat at 10 mg/kg, po by LC-ESI-MS analysis. Format: ADME, organism-based. Further details: dose 10 mg/kg, route oral. The following applies: in vivo. The procedure, abridged:
as §1

Data set [7] can be described thus: Elimination half life in Sprague-Dawley rat at 10 mg/kg, po by LC-ESI-MS analysis. Particulars: in vivo, read-out: beta t1/2 (converted). Format: ADME, organism-based. The procedure, abridged: as §1
Data set [8] in a line: Tmax in Sprague-Dawley rat at 10 mg/kg, po by LC-ESI-MS analysis. The data set is classed as ADME, organism-based. The following applies: in vivo. Summed up:
as §1

In data set [9] the test system is Rattus norvegicus. Kind of data set: Antidiabetic activity in Sprague-Dawley rat assessed as reduction in blood glucose AUC (0 to 60 mins) at 10 to 20 mg/kg, po administered 60 mins prior to glucose challenge by OGTT. Format: functional, organism-based. The procedure, abridged: as §2

For `O=C(O)CC(c1ccc(OCC2COc3ccc(Cl)cc3O2)cc1)c1cnco1` (stereo not drawn), the Emax in data set [1] worked out at 63%. Moreover, in [2], the EC50 was found to be 1030 nM.
With `CC#C[C@@H](CC(=O)O)c1ccc(OC[C@H]2COc3ccc(OC(C)C)cc3O2)cc1`, the Emax in data set [1] amounted to 90%. In addition, in data set [2], the EC50 worked out at 280 nM.
The corresponding values for `CC#C[C@@H](CC(=O)O)c1ccc(OC[C@H]2COc3ccc(C(=O)N(C)C)cc3O2)cc1` are 32% and greater than 30000 nM.
The corresponding values for `CC#C[C@@H](CC(=O)O)c1ccc(OC[C@H]2COc3cc(Cl)c(Cl)cc3O2)cc1` are 33% and 150 nM.
As to `O=C(O)CC(c1ccc(F)cc1)c1ccc(OCC2COc3ccc(Cl)cc3O2)cc1` (stereo not drawn), in data set [1], the Emax was determined as 83%. Moreover, in data set [2], the EC50 was determined as 4310 nM.
Turning to `CC#C[C@@H](CC(=O)O)c1ccc(OC[C@H]2COc3ccc(F)cc3O2)cc1`, in data set [1], the Emax was 86%. In addition, in data set [2], the EC50 is 210 nM.
The corresponding values for `CC#C[C@@H](CC(=O)O)c1ccc(OC[C@H]2COc3cc(F)c(Cl)cc3O2)cc1` are 46% and 210 nM.
Regarding `CC#C[C@@H](CC(=O)O)c1ccc(OC[C@H]2COc3c(Cl)cccc3O2)cc1`, in [1], the Emax stood at 81%. Further, in [2], the concentration for a half-maximal effect (EC50) amounted to 170 nM.
The corresponding values for `CC#C[C@@H](CC(=O)O)c1ccc(OC[C@H]2COc3ccc(OC)cc3O2)cc1` are 91% and 130 nM.
For the molecule `CC#C[C@@H](CC(=O)O)c1ccc(OC[C@@H]2COc3ccc(Cl)cc3O2)cc1`, the Emax in data set [1] was determined as 65%. Further, the EC50 in [2] came out at 260 nM.
`CC#C[C@@H](CC(=O)O)c1ccc(OC[C@H]2COc3ccc(C)cc3O2)cc1` came in with an AUC(0-t) in data set [3] of 65.2 µg·h/mL. Moreover, the result in [4], in data set [5] and in data set [9] was Active. In addition, in data set [1], the Emax turned out to be 78%. The EC50 in data set [2] is 120 nM. The molecule also showed a Cmax in data set [6] of 23700 ng/mL. Also, in data set [7], the half-life is 1.79 h. In addition, the Tmax in [8] worked out at 0.417 h.
With `CC#C[C@@H](CC(=O)O)c1ccc(OC[C@H]2COc3ccccc3O2)cc1`, in [3], the AUC(0-t) is 275 µg·h/mL. The outcome in [4], in data set [5] and in data set [9] was Active. In addition, the Emax in [1] is 70%. Also, the EC50 in [2] is 90 nM. Further, in data set [6], the Cmax turned out to be 36700 ng/mL. The half-life in data set [7] is 3.14 h. In data set [8], the time to peak (Tmax) is 1.17 h.
`CC#C[C@@H](CC(=O)O)c1ccc(OC[C@H]2COc3cc(Cl)ccc3O2)cc1`: in data set [1], the Emax was determined as 80%. Further, in data set [2], the EC50 was 110 nM.
For `Cn1nncc1C(CC(=O)O)c1ccc(OCC2COc3ccc(Cl)cc3O2)cc1` (stereo not drawn), the Emax in data set [1] was determined as 70%. For the same molecule, the EC50 in data set [2] came out at 3870 nM.
In the case of `Cn1ccnc1C(CC(=O)O)c1ccc(OCC2COc3ccc(Cl)cc3O2)cc1` (stereo not drawn), the maximal response (Emax) in [1] is 68%. Moreover, the EC50 in data set [2] amounted to 5880 nM.
In the case of `O=C(O)CC1(c2ccc(OCC3COc4ccc(Cl)cc4O3)cc2)COC1` (stereo not drawn), the Emax in [1] was 66%. For the same molecule, the EC50 in [2] was found to be 8060 nM.
The corresponding values for `CC#C[C@@H](CC(=O)O)c1ccc(OC[C@H]2COc3cc(Br)c(Cl)cc3O2)cc1` are 82% and 200 nM.
The corresponding values for `CC#C[C@H](CC(=O)O)c1ccc(OC[C@@H]2COc3ccc(Cl)cc3O2)cc1` are 41% and 5040 nM.
The corresponding values for `CCOC(CC(=O)O)c1ccc(OCC2COc3ccc(Cl)cc3O2)cc1` (stereo not drawn) are 46% and 640 nM.
As for `Cn1cncc1C(CC(=O)O)c1ccc(OCC2COc3ccc(Cl)cc3O2)cc1` (stereo not drawn), in data set [1], the Emax came out at 62%. Moreover, the EC50 in data set [2] worked out at 3060 nM.
The corresponding values for `CC#C[C@@H](CC(=O)O)c1ccc(OC[C@H]2COc3ccc(C#N)cc3O2)cc1` are 60% and 2100 nM.
The corresponding values for `CC#CC(CC(=O)O)c1ccc(OCC2COc3ccc(Cl)cc3O2)cc1` (stereo not drawn) are 104% and 100 nM.
For the molecule `CC#C[C@@H](CC(=O)O)c1ccc(OC[C@H]2COc3ccc(Br)cc3O2)cc1`, the Emax in data set [1] came to 69%. Further, in data set [2], the EC50 came to 210 nM.
`CCCCC/C=C\C/C=C\CCCCCCCC(=O)O` [LINOLEIC ACID]: the EC50 in [2] worked out at 4800 nM.
Turning to `CC#C[C@@H](CC(=O)O)c1ccc(OC[C@H]2COc3ccc(OC(F)(F)F)cc3O2)cc1`, the Emax in data set [1] is 73%. In addition, the EC50 in [2] turned out to be 700 nM.
As to `CC#C[C@@H](CC(=O)O)c1ccc(OC[C@H]2COc3ccc(C(C)=O)cc3O2)cc1`, the Emax in [1] came out at 51%. Further, the EC50 in data set [2] is greater than 30000 nM.
On to `COc1ccc2c(c1)OC(COc1ccc(CCC(=O)O)c(F)c1)CO2` (stereo not drawn), for which the Emax in [1] amounted to 80%. In data set [2], the EC50 is 1470 nM.
The corresponding values for `CC#C[C@@H](CC(=O)O)c1ccc(OC[C@H]2COc3ccc(S(C)(=O)=O)cc3O2)cc1` are 55% and 27200 nM.
With `CC#C[C@@H](CC(=O)O)c1ccc(OC[C@H]2COc3ccc(C(=O)N4CCOCC4)cc3O2)cc1`, the Emax in [1] was determined as 33%. For the same molecule, the EC50 in data set [2] is greater than 50000 nM.
The corresponding values for `O=C(O)CC(c1ccncc1)c1ccc(OCC2COc3ccc(Cl)cc3O2)cc1` (stereo not drawn) are 62% and 1170 nM.
The corresponding values for `CS(=O)(=O)CCCOc1ccc2c(c1)OC(COc1ccc(CCC(=O)O)c(F)c1)CC2` (stereo not drawn) are 38% and 36300 nM.
The corresponding values for `O=C(O)CCc1ccc(OCC2COc3ccc(Cl)cc3O2)cc1F` (stereo not drawn) are 50% and 830 nM.
Take `O=C(O)CCc1ccc(OCC2COc3ccc(Br)cc3O2)cc1F` (stereo not drawn): in data set [1], the Emax came out at 81%. In addition, the EC50 in data set [2] worked out at 2240 nM.
The corresponding values for `COCCOc1ccc2c(c1)OC(COc1ccc(CCC(=O)O)c(F)c1)CC2` (stereo not drawn) are 36% and 2370 nM.
The corresponding values for `O=C(O)CCc1ccc(OCC2COc3cc(Br)ccc3O2)cc1F` (stereo not drawn) are 67% and 980 nM.
The corresponding values for `CC#C[C@@H](CC(=O)O)c1ccc(OC[C@H]2COc3cccc(Cl)c3O2)cc1` are 95% and 520 nM.
For the molecule `CC#C[C@@H](CC(=O)O)c1ccc(OC[C@H]2COc3ccc(CO)cc3O2)cc1`, in [1], the Emax was 42%. Besides, the EC50 in data set [2] was greater than 30000 nM.
The corresponding values for `CC#C[C@H](CC(=O)O)c1ccc(OC[C@H]2COc3ccc(Cl)cc3O2)cc1` are 47% and 3400 nM.
Take `COc1ccc2c(c1)OC(COc1ccc(CCC(=O)O)c(F)c1)CC2` (stereo not drawn): the Emax in data set [1] was 58%. Moreover, the EC50 in data set [2] stood at 2110 nM.
For the molecule `O=C(O)CCc1ccc(NCC2COc3ccc(Cl)cc3O2)cc1F` (stereo not drawn), the Emax in data set [1] is 69%. Also, the EC50 in [2] was determined as 13600 nM.

As a reminder, the Emax is the size of the effect at its maximum, as opposed to the concentration needed. Broadly, the EC50 is the concentration giving half of the maximal effect. As usually defined, the AUC(0-t) is exposure summed from dosing to a finite time, without extrapolation to infinity. In general, Cmax refers to the peak of the concentration-time curve. Usually Tmax stands for the time at which the peak concentration occurs.

The values are drawn from ChEMBL document CHEMBL4261634, “Design and optimization of 2,3-dihydrobenzo[b][1,4]dioxine propanoic acids as novel GPR40 agonists with improved pharmacokinetic and safety profiles” (Bioorg Med Chem, 2018).
